# MEKK3 PB1 HTS = MEKK3-MEK5 PB1 interaction, increase or decrease; Q99759; bead-based flow cytometry, Alexa488-MEK5 binding to MEKK3; actives lie on both sides; 0 = blocked by unlabeled MEK5, 100 = vehicle; binding response (% of control), % at 10 µM; 290,000 tested, 1.4% active; AID 1529;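 active = binding response more than 3 SD above or below the average of its plate-row segment, actives on both sides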;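 note: Alexa488 bead fluorescence after subtracting the streptavidin-only scavenger bead signal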
# UBC13 polyUb = inhibitors of human UBC13 polyubiquitin chain formation; inhibition, % at 20 µM; AID 485273; TR-FRET; 330,000 tested, 0.47% active; in the data active = inhibition above about 45%, passing the limit was not always enough
# MEKK2 WT-MEK5 = raises or lowers MEK5 binding to wildtype human MEKK2 PB1 domain; 290,000 tested, 1.1% active; bead flow cytometry, Alexa488-MEK5 binding to MEKK2 WT; actives lie on both sides; binding response (% of control), % at 10 µM; Q9Y2U5; in the data active = binding response below about 67% or above about 130%
# Apaf-1 inh = inhibitors of human Apaf-1 apoptosome; reconstituted apoptosome caspase-3 activity, DEVD-Rh110 fluorescence; 330,000 tested, 0.71% active; inhibition, % at 20 µM; O14727; active = inhibition of at least 40% at 20 µM;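 note: plate controls were DMSO wells for no effect and DEVD-CHO caspase inhibitor wells for full effect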
#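 Material: cell-free apoptosome with Apaf-1, procaspase-3 and caspase-9; Buffer or medium: Hepes pH 7.5 with detergent and BSA; Reagent: cytochrome c trigger plus (Z-DEVD)2-Rh110 caspase-3 substrate; Times: compound with Apaf-1, dATP, procaspase-3 30 min, then 50 min reaction, room temperature; Technique: Rh110 fluorescence intensity.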
# MEKK2mut PB1 HTS = signal of MEK5 binding to mutant human MEKK2 PB1 domain; 290,000 tested, 0.35% active; AID 1530; percent response, % at 10 µM; bead flow cytometry, Alexa488-MEK5 binding to MEKK2 mutant; in the data active = percent response above about 24%, passing the limit was not always enough
# MEKK2wt confirm = raises or lowers MEK5 binding to wildtype human MEKK2, retest; shares compounds with MEKK3 PB1 HTS; bead flow cytometry, Alexa488-MEK5 binding to MEKK2 WT; actives lie on both sides; binding response (% of control), % at 10 µM; 5,900 tested, 2.4% active; AID 1892; in the data active = binding response below about 16% or above about 210%; inactive = in between
# MEKK2mut confirm = signal of MEK5 binding to mutant human MEKK2, retest | shares compounds with MEKK3 PB1 HTS | bead flow cytometry, Alexa488-MEK5 binding to MEKK2 mutant | percent response, % at 10 µM | 5,900 tested, 2% active | AID 1893; in the data active = percent response mostly above about 71%, no sharp cut-off; inactive = mostly below about 38%;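 note: higher means compound restores mutant binding toward wildtype level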
# MEKK3-MEK5 inh = MEKK3-MEK5 PB1 inhibition, single concentration confirmation. shares compounds with MEKK3 PB1 HTS. bead flow cytometry, Alexa488-MEK5 binding to MEKK3; hits give low values. binding response (% of control), % at 10 µM. 5,900 tested, 1.8% active;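 active = binding response below 72% of control, or above a set upper limit, though filed actives all read lower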;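 note: 100% = DMSO only wells and 0% = binding blocked by excess unlabeled MEK5; lower values mean stronger disruption of MEK5 binding to MEKK3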
# Starred values were filed as active, the others as inactive; . = no result shown; [ ] = dose if it differs, or a comment. Only some compounds are listed: those with a hit (about 2.9% of all), similar ones and a draw of the others.
SMILES,MEKK3 PB1 HTS,UBC13 polyUb,MEKK2 WT-MEK5,Apaf-1 inh,MEKK2mut PB1 HTS,MEKK2wt confirm,MEKK2mut confirm,MEKK3-MEK5 inh
O=C(O)CCCC(=O)N1N=C(c2ccccc2)CC1c1ccc2nccnc2c1 (centres undefined),136.0*,3.9,106.0,4.7,2.0,99.0,2.0,99.0
COc1ccc(CCNC(=O)c2c(N)no[n+]2[O-])cc1OC,93.0,3.5,105.0,-8.9,-2.0,.,.,.
COc1cc(/C=C2\C(=O)NN(c3ccccc3)C2=O)ccc1OCC(N)=O,134.0*,-18.1,122.0,3.2,2.0,102.0,3.0,102.0
Fc1ccc(CSc2nnc3ccc(-c4ccncc4)nn23)cc1,127.0,-5.2,115.0,-23.6,190.0*,97.0,-2.0,101.0
C/C(=N\NC(=O)c1cc(O)cc(O)c1)c1ccc(NC(=O)Cc2ccccc2)cc1,71.0*[inhibitor],30.3,68.0*[inhibitor],8.2,-7.0,63.0,-17.0,70.0*
COc1ccc(N2CCN(c3nccs3)CC2)cc1,100.0,3.2,104.0,1.7,3.0,.,.,.
COc1ccc(OCCC(=O)OCC(=O)NCc2ccccc2OC)cc1,.,4.9,.,-1.4,.,.,.,.
CCOc1ccc(S(=O)(=O)NCCC(=O)OCC(=O)N2CC(=O)Nc3ccccc32)cc1,106.0,-5.5,102.0,1.5,3.0,.,.,.
O=C(CCCN1C(=O)c2ccccc2C1=O)NCc1ccc(F)cc1,115.0,-2.2,117.0,-2.6,33.0*,91.0,-7.0,90.0
COc1ccc(-c2ncccc2OC(=O)C23CC4CC(CC(C4)C2)C3)cc1OC,103.0,17.1,104.0,11.7,13.0,.,.,.
COc1ccc(C(=O)Nc2ccccc2C(=O)NCCCn2ccnc2)cc1,122.0*,.,121.0,.,11.0,111.0,8.0,108.0
Cn1c(=O)cc(SCC(=O)NCc2ccc(F)cc2)c2ccccc21,98.0,14.2,96.0,-5.0,3.0,.,.,.
O=C(Cc1ccccc1)Nc1ccc(S(=O)(=O)N2CCOCC2)cc1,100.0,4.5,98.0,5.0,2.0,.,.,.
O=C(NCCN1CCCC1)c1ccc2c(c1)N(Cc1cccc(Cl)c1)C(=O)c1ccccc1S2(=O)=O,99.0,10.1,122.0,11.8,12.0,.,.,.
CN(c1ccccc1)c1nc(N2CCCC2)nc(-n2ccnc2)n1,116.0,-3.1,134.0*,11.7,15.0,104.0,1.0,102.0
COc1ccc(NC(=O)c2cn(CCC#N)nc2-c2cccs2)cc1,140.0*,0.4,108.0,4.6,1.0,104.0,4.0,104.0
N#CNC(=Nc1cccc(F)c1)SCc1cccc(F)c1,136.0*,1.0,107.0,-19.2,1.0,105.0,2.0,100.0
Cc1ccc(OCCOc2ccc(Cl)cc2Cl)c([N+](=O)[O-])n1,105.0,20.1,165.0*,9.2,13.0,103.0,3.0,102.0
C#CCOCCOCCOCCNc1nc(N2CCN(C(=O)[C@H]([C@@H](C)CC)n3cc([C@@H](N)Cc4ccc(O)cc4)nn3)CC2)nc(N2CCN(C(=O)[C@H](Cc3cc4ccccc4[nH]3)n3cc([C@@H](N)C(C)CC)nn3)CC2)n1 (some centres undefined),113.0,77.8*,237.0*,49.1*,91.0*,216.0*,68.0,112.0
Cc1ncoc1C(=O)NC1CCCc2c1cnn2-c1ccc(C(C)(C)C)cc1 (centres undefined),99.0,-3.4,96.0,19.5,1.0,.,.,.
Cc1sc2ncnc(Sc3nnnn3-c3ccccc3)c2c1C,78.0*[inhibitor],11.5,81.0,3.2,-14.0,91.0,-14.0,95.0
CCOCCCNC(c1ccccc1)c1ccncc1 (centres undefined),103.0,0.7,103.0,1.4,4.0,.,.,.
Cc1cc(NCCCN(C)C)n2nc(-c3cccs3)cc2n1,112.0,5.5,107.0,-7.5,26.0*,107.0,-2.0,104.0
COCCNC(=O)Cn1c(=O)n(CCCCCC(=O)Nc2ccccc2)c(=O)c2sccc21,135.0*,-2.1,107.0,0.5,1.0,104.0,1.0,103.0
Cc1cc(C)nc(SCC(=O)N(C)CC(=O)Nc2c(Cl)cccc2Cl)n1,.,-1.2,.,-0.2,.,.,.,.
